Laboratory results from article PMC6426238 (Helvetica chimica acta, 2018).

Columns and labels:
[1] = tested on: HEK293 cells; assay: cell penetration by confocal fluorescence microscopy; format: cell-based; settings: FAM-labeled peptides, membrane stain R18
Summary of the method: (§1)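 FAM-labelled octa-Adp derivatives (side chains as free carboxylic acids, esters or amides) were purified by preparative HPLC. Unless stated otherwise, TFA counter-ions were removed with OH-form anion-exchange resin before use.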

[2] = tested on: MCF-7 cells; assay: as above; format: cell-based; settings: FAM-labeled peptides, membrane stain R18
Summary of the method: as §1

[3] = tested on: Caco2-cells; settings: degraded cyanophycin dipeptides; cited from earlier work
[4] = tested on: Plasmodium berghei; assay: parasitaemia reduction after intravenous tail-vein injection to infected mice; format: in vivo; settings: P. berghei-infected mice
Summary of the method: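 Single intravenous injection into the tail vein of mice, either uninfected or infected with Plasmodium berghei. Test compound was given in 0.9% NaCl at 0.01 ml/g body weight, with doses in μmol/kg. Oligo-arginine TFA salts were treated with Amberlyst A-26 (OH form) resin to remove TFA. Doses refer to the free peptide unless a TFA salt is stated. Read-outs were acute signs (death and its timing, heart rate, ataxia) and parasitaemia reduction in infected mice.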

Compound	cell permeability (CFM) [1]	cell permeability (CFM) [2]	absorption by Caco2-cells [3]	further results
NCCCC[C@H](NC(=O)C[C@H](N)C(=O)O)C(=O)O [β-Asp-Lys]			absorbed	
N=C(N)NCCC[C@H](NC(=O)CC(N)C(=O)O)C(=O)O (stereo partly drawn) [H-Adp-OH, H-βAsp-αArg-OH]			absorbed	
O=CN(O)CCCP(=O)(O)O [Na-fosmidomycin, fosmidomycin]				Parasitaemia reduction ([4]; i.v. dose 1.5·10^4 μmol/kg): No parasitaemia reduction (Parasitaemia reductions < 20% must be considered non-significant in this investigation: ‘no parasitaemia reduction’); Parasitaemia reduction ([4]; i.v. dose 1.5·10^6 μmol/kg): 95% Parasitaemia reduction; Parasitaemia reduction ([4]; i.v. dose 5·10^3 μmol/kg): No parasitaemia reduction (Parasitaemia reductions < 20% must be considered non-significant in this investigation: ‘no parasitaemia reduction’); Parasitaemia reduction ([4]; i.v. dose 5·10^5 μmol/kg): 72% Parasitaemia reduction

More lines, main results first:

cell permeability (CFM) [1]	cell permeability (CFM) [2]	Compound	absorption by Caco2-cells [3]	further results
mediocre to high cell permeability	mediocre to high cell permeability	FAM-(Adp(OMe))8-NH2 [Compound 8]		
does not enter the cells at all	does not enter the cells at all	FAM-Adp8-NH2 [Compound 7]		
mediocre to high cell permeability	mediocre to high cell permeability	FAM-(Adp(NMe2))8-NH2 [Compound 9]		
